Source: ChEMBL document CHEMBL4196198, “Terpenoids from Euphorbia pedroi as Multidrug-Resistance Reversers” (J Nat Prod, 2018)

What was measured:
[1] = system: L5178Y; assay: Antiproliferative activity against mouse L5178Y cells after 72 hrs by MTT assay; format: cell-based
Summary of the method: (§1)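 L5178Y-PAR and ABCB1-transfected L5178Y-MDR cells seeded at 6 × 10^3 per well. Compounds tested in 2-fold serial dilutions for 72 h. MTT in PBS was added for 4 h, then SDS (10% in 0.01 M HCl) overnight at 37 °C. OD read at 550 nm (reference 630 nm), in quadruplicate. IC50 fitted from dose–inhibition curves; mean ± SD.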

[2] = system: L5178Y; assay: Antiproliferative activity against mouse L5178Y cells harboring human ABCB1 after 72 hrs by MTT assay; format: ADME, cell-based; summary of the method: as §1
[3] = system: COLO 320; assay: Cytotoxicity against human COLO320 cells after 24 hrs by MTT assay; format: cell-based; conditions: COLO 320, 24 h
Summary of the method: (§2)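 Cells seeded at 1 × 10^4 per well, with adherent lines detached by trypsin-EDTA and allowed 4 h attachment at 37 °C, 5% CO2. Compounds in 2-fold serial dilutions for 24 h. MTT for 4 h, SDS/HCl solubilization overnight, OD 550 nm (ref 630 nm) in quadruplicate. Percent growth inhibition calculated vs cell and medium controls; IC50 from fitted curves.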

[4] = system: COLO 205; assay: Cytotoxicity against human COLO205 cells after 24 hrs by MTT assay; format: cell-based; conditions: COLO 205, 24 h; summary of the method: as §2
[5] = system: NIH3T3; assay: Cytotoxicity against mouse NIH/3T3 cells after 24 hrs by MTT assay; format: cell-based; conditions: NIH3T3, 24 h; summary of the method: as §2
[6] = system: MRC5; assay: Cytotoxicity against human MRC5 cells after 24 hrs by MTT assay; format: cell-based; conditions: MRC5, 24 h; summary of the method: as §2
[7] = target: T1, ATP-dependent translocase ABCB1 (Homo sapiens, UniProt P08183); assay: Modulation of human ABCB1 expressed in mouse L5178Y cells assessed as fluorescence activity ratio at 2 uM pretreated for 10 mins followed by rhodamine 123 addition and measured after 20 mins by flow cytometry (reference value: 1.01); format: cell-based
T1 sequence (P08183 whole entry): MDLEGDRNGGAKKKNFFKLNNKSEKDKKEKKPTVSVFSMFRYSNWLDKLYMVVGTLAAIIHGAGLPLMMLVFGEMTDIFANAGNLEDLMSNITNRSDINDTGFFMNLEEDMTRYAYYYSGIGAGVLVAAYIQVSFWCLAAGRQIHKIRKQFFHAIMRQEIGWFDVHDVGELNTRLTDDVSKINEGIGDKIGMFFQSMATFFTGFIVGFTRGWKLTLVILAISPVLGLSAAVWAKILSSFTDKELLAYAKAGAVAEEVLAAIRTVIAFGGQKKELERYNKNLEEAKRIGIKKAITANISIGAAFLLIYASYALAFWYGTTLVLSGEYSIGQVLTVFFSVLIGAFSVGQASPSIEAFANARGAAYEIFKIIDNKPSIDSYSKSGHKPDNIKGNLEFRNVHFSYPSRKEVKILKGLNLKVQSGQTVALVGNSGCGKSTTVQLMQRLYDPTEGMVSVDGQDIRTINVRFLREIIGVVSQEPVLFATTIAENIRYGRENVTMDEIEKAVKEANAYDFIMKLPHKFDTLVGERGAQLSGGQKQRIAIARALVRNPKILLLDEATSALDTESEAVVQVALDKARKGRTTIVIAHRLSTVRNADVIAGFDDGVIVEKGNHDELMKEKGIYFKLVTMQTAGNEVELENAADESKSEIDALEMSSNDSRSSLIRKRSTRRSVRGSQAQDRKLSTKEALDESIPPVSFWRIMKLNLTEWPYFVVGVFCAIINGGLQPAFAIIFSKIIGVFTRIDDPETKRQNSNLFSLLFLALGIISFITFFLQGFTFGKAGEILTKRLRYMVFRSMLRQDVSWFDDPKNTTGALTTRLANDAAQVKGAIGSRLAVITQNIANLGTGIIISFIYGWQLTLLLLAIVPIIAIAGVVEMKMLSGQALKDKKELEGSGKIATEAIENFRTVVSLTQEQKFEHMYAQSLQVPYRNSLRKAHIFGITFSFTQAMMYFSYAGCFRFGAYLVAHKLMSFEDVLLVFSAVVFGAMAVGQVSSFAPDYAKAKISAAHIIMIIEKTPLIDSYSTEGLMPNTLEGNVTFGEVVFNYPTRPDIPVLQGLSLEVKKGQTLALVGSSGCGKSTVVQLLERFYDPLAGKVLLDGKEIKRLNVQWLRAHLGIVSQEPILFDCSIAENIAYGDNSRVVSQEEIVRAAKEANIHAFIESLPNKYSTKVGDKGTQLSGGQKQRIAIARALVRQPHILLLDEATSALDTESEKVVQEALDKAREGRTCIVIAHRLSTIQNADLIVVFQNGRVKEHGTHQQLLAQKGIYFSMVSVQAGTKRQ

[8] = target: T1, ATP-dependent translocase ABCB1; assay: Modulation of human ABCB1 expressed in mouse L5178Y cells assessed as fluorescence activity ratio at 20 uM pretreated for 10 mins followed by rhodamine 123 addition and measured after 20 mins by flow cytometry (reference value: 1.01); format: cell-based
[9] = target: T1, ATP-dependent translocase ABCB1; assay: Modulation of ABCB1 (unknown origin) expressed in human COLO320 cells co-expressing LRP assessed as fluorescence activity ratio at 2 uM pretreated for 10 mins followed by rhodamine 123 addition and measured after 20 mins by flow cytometry (reference value: 0.79); format: cell-based
[10] = target: T1, ATP-dependent translocase ABCB1; assay: Modulation of ABCB1 (unknown origin) expressed in human COLO320 cells co-expressing LRP assessed as fluorescence activity ratio at 20 uM pretreated for 10 mins followed by rhodamine 123 addition and measured after 20 mins by flow cytometry (reference value: 0.79); format: cell-based
[11] = target: T1, ATP-dependent translocase ABCB1; assay: Modulation of human ABCB1 expressed in mouse L5178Y cells assessed as potentiation of doxorubicin-induced cytotoxicity by measuring combination index at ED50 measured after 48 hrs by MTT assay; format: cell-based
Summary of the method: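 Checkerboard in L5178Y-MDR cells: doxorubicin diluted 14.7–0.1 μM along one axis, modulator diluted from 2-fold its IC50 along the other, at fixed ratios. Cells at 2 × 10^5/mL, 48 h, MTT read-out. Dose–response curves fitted by Chou median-effect equation, keeping only r > 0.90. CI at 50% inhibition given as mean ± SD of three CI values from different drug ratios.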

[12] = target: T1, ATP-dependent translocase ABCB1; assay: Modulation of human ABCB1 expressed in mouse L5178Y cells assessed as fluorescence activity ratio at 0.2 uM pretreated for 10 mins followed by rhodamine 123 addition and measured after 20 mins by flow cytometry (reference value: 1.01); format: cell-based
[13] = target: T1, ATP-dependent translocase ABCB1; assay: Modulation of ABCB1 (unknown origin) expressed in human COLO320 cells co-expressing LRP assessed as fluorescence activity ratio at 0.2 uM pretreated for 10 mins followed by rhodamine 123 addition and measured after 20 mins by flow cytometry (reference value: 0.79); format: cell-based

For `C[C@H](C/C=C/C(C)(C)O)[C@H]1CC[C@@]2(C)[C@@H]3CC[C@H]4C(C)(C)[C@@H](O)CC[C@@]45C[C@@]35CC[C@]12C`, the IC50 [1] was over 10 µM, the IC50 [2] was over 10 µM and the IC50 [3] was over 10 µM. For the same molecule, the IC50 [4] was over 10 µM, the IC50 [5] was over 10 µM and the IC50 [6] was over 10 µM. The Ratio [7] was 10.68, the Ratio [8] was 67.05 and the Ratio [9] was 1.26. For the same molecule, the Ratio [10] was 3.45.

For `C=C(C)[C@H](O)CC[C@@H](C)[C@H]1CC[C@@]2(C)[C@@H]3CC[C@H]4C(C)(C)[C@@H](O)CC[C@@]45C[C@@]35CC[C@]12C`, the IC50 [1] was over 10 µM, the IC50 [2] was over 10 µM and the IC50 [3] was over 10 µM. It also gave an IC50 [4] of over 10 µM, an IC50 [5] of over 10 µM and an IC50 [6] of over 10 µM. For the same molecule, the Ratio [7] was 5.91, the Ratio [8] was 43.58 and the Ratio [9] was 0.77. The Ratio [10] was 5.91.

For `CC1=C2C=C3CC[C@@H]4C(C)(C)/C(=N/O)CC[C@@]4(C)[C@@H]3C[C@H]2OC1=O`, the IC50 [1] was over 10 µM, the IC50 [2] was over 10 µM and the Ratio [7] was 0.96. For the same molecule, the Ratio [8] was 4.88 and the CI [11] was 0.477.

With `CC1=C2C=C3CC[C@@H]4C(C)(C)/C(=N/OC(=O)c5ccccc5)CC[C@@]4(C)[C@@H]3C[C@H]2OC1=O` the IC50 [1] was over 10 µM, the IC50 [2] was over 10 µM and the Ratio [7] was 5.78. It also gave a Ratio [8] of 56.37 and a CI [11] of 0.152.

Molecule `CC(=O)O/N=C1\CC[C@@]2(C)[C@@H]3C[C@H]4OC(=O)C(C)=C4C=C3CC[C@@H]2C1(C)C` has an IC50 [1] of over 10 µM, an IC50 [2] of over 10 µM and a Ratio [7] of 3.02. It also gave a Ratio [8] of 38.64 and a CI [11] of 0.501.

With `C=C(CC[C@@H](C)[C@H]1CC[C@@]2(C)C(=O)[C@@]3(CC[C@]12C)[C@@H](O)C[C@H]1[C@H](C)[C@@H](O)CC[C@@]13C)C(C)C` the IC50 [1] was over 10 µM, the IC50 [2] was over 10 µM and the IC50 [3] was over 10 µM. For the same molecule, the IC50 [4] was over 10 µM, the IC50 [5] was over 10 µM and the IC50 [6] was over 10 µM. For the same molecule, the Ratio [12] was 43.75, the Ratio [7] was 54.38 and the Ratio [8] was 96.02. The Ratio [13] was 1.68, the Ratio [9] was 2.27 and the Ratio [10] was 8. The CI [11] was 0.872.

`CC1=C2C=C3CC[C@@H]4C(C)(C)/C(=N/OC(=O)c5ccco5)CC[C@@]4(C)[C@@H]3C[C@H]2OC1=O` showed an IC50 [1] of over 10 µM, an IC50 [2] of over 10 µM and a Ratio [7] of 2.1. The Ratio [8] was 40.69 and the CI [11] was 0.454.

`CCCC(=O)O/N=C1\CC[C@@]2(C)[C@@H]3C[C@H]4OC(=O)C(C)=C4C=C3CC[C@@H]2C1(C)C` was tested, and the IC50 [1] was over 10 µM, the IC50 [2] was over 10 µM and the Ratio [7] was 1.36. It also gave a Ratio [8] of 10.38 and a CI [11] of 0.387.

`CC1=C2C=C3CC[C@@H]4C(C)(C)/C(=N/OC(=O)c5cccs5)CC[C@@]4(C)[C@@H]3C[C@H]2OC1=O` was tested, and the IC50 [1] was over 10 µM, the IC50 [2] was over 10 µM and the Ratio [7] was 1.09. It also gave a Ratio [8] of 7.09 and a CI [11] of 0.324.

`C=C(CC[C@@H](C)[C@H]1CC[C@@]2(C)C3=C(C(=O)C[C@]12C)[C@@]1(C)CC[C@H](O)[C@@H](C)[C@@H]1CC3=O)C(C)C` showed an IC50 [1] of over 10 µM, an IC50 [2] of over 10 µM and an IC50 [3] of over 10 µM. It also gave an IC50 [4] of over 10 µM, an IC50 [5] of over 10 µM and an IC50 [6] of over 10 µM. It also gave a Ratio [7] of 6.14, a Ratio [8] of 30.68 and a Ratio [9] of 1.09. The Ratio [10] was 1.84.

`CC[C@H](CC[C@@H](C)[C@H]1CC[C@H]2[C@@H]3CCC4=CC(=O)CC[C@]4(C)[C@H]3CC[C@]12C)C(C)C` was tested, and the IC50 [1] was over 10 µM, the IC50 [2] was over 10 µM and the IC50 [3] was over 10 µM. The IC50 [4] was over 10 µM, the IC50 [5] was over 10 µM and the IC50 [6] was over 10 µM. The Ratio [7] was 2.51, the Ratio [8] was 22.56 and the Ratio [9] was 0.97. The Ratio [10] was 1.34.

`CC1=C2C=C3CC[C@@H]4C(C)(C)[C@@H](O)CC[C@@]4(C)[C@@H]3C[C@H]2OC1=O` [HELIOSCOPINOLIDE B] gave an IC50 [1] of over 10 µM, an IC50 [2] of over 10 µM and an IC50 [3] of over 10 µM. For the same molecule, the IC50 [4] was over 10 µM, the IC50 [5] was over 10 µM and the IC50 [6] was over 10 µM. It also gave a Ratio [7] of 1.7, a Ratio [8] of 8.18 and a Ratio [9] of 1.73. For the same molecule, the Ratio [10] was 6.78 and the CI [11] was 0.652.

In the case of `CC1=C2C=C3CC[C@@H]4C(C)(C)C(=O)CC[C@@]4(C)[C@@H]3C[C@H]2OC1=O` [HELIOSCOPINOLIDE E], the IC50 [1] is reported as over 10 µM, the IC50 [2] is reported as over 10 µM and the IC50 [3] is reported as over 10 µM. The IC50 [4] was over 10 µM, the IC50 [5] was over 10 µM and the IC50 [6] was over 10 µM. For the same molecule, the Ratio [7] was 1.84, the Ratio [8] was 10.23 and the Ratio [9] was 0.44. It also gave a Ratio [10] of 0.98 and a CI [11] of 0.367.

`CC1(C)CC[C@]2(C(=O)O)CC[C@]3(C)C(=CC[C@@H]4[C@@]5(C)CC[C@H](O)C(C)(C)[C@@H]5CC[C@]43C)[C@@H]2C1` [OLEANOLIC_ACID] gave an IC50 [1] of over 10 µM, an IC50 [2] of over 10 µM and an IC50 [3] of over 10 µM. It also gave an IC50 [4] of over 10 µM, an IC50 [5] of over 10 µM and an IC50 [6] of over 10 µM. It also gave a Ratio [7] of 1.06, a Ratio [8] of 1.7 and a Ratio [9] of 2.1. It also gave a Ratio [10] of 4.71.
